Active and inactive are the calls of the source. The rule behind the calls is not given here. Some results are limits rather than exact numbers.

Test [1] has as its system Rattus norvegicus. In words: Antihypertensive activity was determined before dosing in conscious, spontaneously hypertensive rats(SHR). Format: functional. The procedure, abridged:
(§1)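 Blood pressure (mmHg) and heart rate (beats/min) were measured directly in conscious spontaneously hypertensive rats before oral dosing. Groups had n = 4, and values are means ± SEM.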

The target of test [2] is Beta-1 adrenergic receptor (Rattus norvegicus) (UniProt P18090). In words: Antagonistic activity was determined for 50% inhibition of tachycardia response in anesthetized, normotensive rat at a dose range of 0.3-3 mg/kg(iv). Format: functional, organism-based. The procedure, abridged: (§2)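 Anesthetized normotensive rats received the test agent iv as HCl salts in three cumulative doses. The tachycardic response to (±)-isoproterenol (0.1 mg/kg iv) was measured. ID50 is the iv dose giving 50% inhibition of that response, reported as mean ± SEM. Analysis used analysis of variance with Duncan's multiple range statistic.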
Beta-1 adrenergic receptor (Rattus norvegicus), sequence (P18090 whole entry, looked up): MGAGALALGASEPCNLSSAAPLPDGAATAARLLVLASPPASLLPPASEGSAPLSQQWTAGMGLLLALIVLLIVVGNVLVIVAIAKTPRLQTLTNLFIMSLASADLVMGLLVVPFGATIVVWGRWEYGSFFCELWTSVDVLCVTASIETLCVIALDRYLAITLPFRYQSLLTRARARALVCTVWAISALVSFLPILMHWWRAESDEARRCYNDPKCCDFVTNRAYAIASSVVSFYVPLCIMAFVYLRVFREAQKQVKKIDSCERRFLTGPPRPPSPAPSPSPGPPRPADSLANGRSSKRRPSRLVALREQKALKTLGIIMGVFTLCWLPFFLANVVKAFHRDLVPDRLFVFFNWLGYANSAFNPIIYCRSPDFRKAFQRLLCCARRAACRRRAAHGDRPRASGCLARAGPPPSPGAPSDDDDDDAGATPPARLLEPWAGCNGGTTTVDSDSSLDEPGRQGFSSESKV

Test [3] concerns Rattus norvegicus. Kind of test: Change in Heart rate(beats/min) was determined after 3h of (10 mg/kg p.o.) administration in conscious, spontaneously hypertensive rats. Type of test: functional. The procedure, abridged: (§3)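 Conscious spontaneously hypertensive rats (n = 4 per group) were dosed orally at 10 mg/kg as HCl salts, with placebo as a control group. Blood pressure was measured directly, and heart rate was also recorded. Changes from pre-dose values were read at 1, 2, 3 and 4 h and reported as means ± SEM. Analysis used ANOVA with Duncan's multiple range statistic.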

The test system of test [4] is Rattus norvegicus. In words: Change in Heart rate(beats/min) was determined after 2 hr of (10 mg/kg p.o.) administration in conscious, spontaneously hypertensive rats. Type of test: functional. The procedure, abridged: as §3
The test system of test [5] is Rattus norvegicus. Kind of test: Antihypertensive activity was determined before dosing in conscious, spontaneously hypertensive rats(SHR); 12/~1. Type of test: functional.
The subject of test [6] is Rattus norvegicus. Kind of test: Change in Heart rate(beats/min) was determined after 4 hr of (10 mg/kg p.o.) administration in conscious, spontaneously hypertensive rats. Type of test: functional. The procedure, abridged: as §3
Test [7] addresses T1, Adrenergic receptor alpha (Rattus norvegicus) (UniProt P15823+P23944+P43140+P22086+P19328+P22909).
For test [8], the system named is Rattus norvegicus. Kind of test: Change in Heart rate(beats/min) was determined after 1 hr of (10 mg/kg p.o.) administration in conscious, spontaneously hypertensive rats. Type of test: functional. The procedure, abridged:
as §3

In test [9] the test system is Rattus norvegicus. In words: Change in blood-pressure was determined after 3h administration of (10 mg/kg/po) in conscious, spontaneously hypertensive rats(SHR). Format: functional. The procedure, abridged: as §3
In test [10] the test system is Adrenergic receptor alpha (Rattus norvegicus). In words: Relative alpha-adrenergic blocking potency was determined after administration of intravenously.
For test [11], the system named is Rattus norvegicus. In words: Antihypertensive activity was determined by Heart rate(beats/min) measurement before dosing in conscious, spontaneously hypertensive rats. Format: functional. The procedure, abridged:
as §1

For test [12], the system named is Rattus norvegicus. In words: Change in blood-pressure was determined after 4 hr administration of (10 mg/kg/po) in conscious, spontaneously hypertensive rats(SHR). Format: functional. The procedure, abridged: as §3
The subject of test [13] is Rattus norvegicus. Kind of test: Change in blood-pressure was determined after 2 hr administration of (10 mg/kg/po) in conscious, spontaneously hypertensive rats(SHR). Format: functional. The procedure, abridged: as §3
In test [14] the test system is Rattus norvegicus. In words: Change in blood-pressure was determined after 1 hr administration of (10 mg/kg/po) in conscious, spontaneously hypertensive rats(SHR). Type of test: functional. The procedure, abridged: as §3
Test [15] deals with Rattus norvegicus. In words: Decrease in blood pressure(mm/Hg) was determined after administration of (10 mg/kg/po). Format: functional. The procedure, abridged: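 Conscious spontaneously hypertensive rats, n = 4 per group, placebo control. Single oral dose of 10 mg/kg as HCl salt. Blood pressure and heart rate were measured directly before dosing and at 1, 2, 3 and 4 h after. Change from predose is given as mean ± SEM. Statistics used analysis of variance with Duncan's multiple range test.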

In test [16] the target is Beta-1 adrenergic receptor (Rattus norvegicus) (UniProt P18090). In words: Potency to block Beta-1 adrenergic receptor relative to labetolol. The procedure, abridged: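 Rats, iv dosing as HCl salts in three cumulative doses. Antagonism of the tachycardic response to (±)-isoproterenol (0.1 mg/kg iv) was measured. ID50 is the dose giving 50% inhibition of that response (mean ± SEM), with 3-8 animals per compound. Statistics used analysis of variance with Duncan's multiple range test.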

Test [17] has the same target. Kind of test: Antagonistic activity was determined for 50% inhibition of tachycardia response in anesthetized, normotensive rat at a dose range of 0.3-3 mg/kg(iv); Inactive. Format: functional, organism-based. The procedure, abridged:
as §2

Test [18] deals with T1, Adrenergic receptor alpha (Rattus norvegicus). This is another data set of the same source.
The test system of test [19] is Rattus norvegicus. Kind of test: Decrease in blood pressure(mm/Hg) was determined after administration of (10 mg/kg/po); 30-32/>4. Type of test: functional.
The test system of test [20] is Rattus norvegicus. In words: Change in blood-pressure was determined after 4 hr administration of(10 mg/kg/po) in conscious, spontaneously hypertensive rats(SHR). Type of test: functional. The procedure, abridged:
as §3

Test [21] relates to Rattus norvegicus. Kind of test: Change in blood-pressure was determined after 2 hr administration of(10 mg/kg/po) in conscious, spontaneously hypertensive rats(SHR). Format: functional. The procedure, abridged:
as §3

Test [22] can be described thus: Ratio of Relative potency of beta1/alpha bock values. Type of test: functional.
In test [23] the test system is Rattus norvegicus. In words: Change in blood-pressure was determined after 3h administration of(10 mg/kg/po) in conscious, spontaneously hypertensive rats(SHR). Type of test: functional. The procedure, abridged: as §3
Test [24] deals with Beta-1 adrenergic receptor (Rattus norvegicus) (UniProt P18090). Kind of test: Antagonistic activity was determined for 50% inhibition of tachycardia response in anesthetized, normotensive rat at a dose range of 0.03-0.3 mg/kg(iv). Format: functional, organism-based. The procedure, abridged: as §2
In test [25] the target is T1, Adrenergic receptor alpha (Rattus norvegicus). The source holds these as a separate data set.
Test [26] has as its system Rattus norvegicus. Kind of test: Change in blood-pressure was determined after 1 hr administration of(10 mg/kg/po) in conscious, spontaneously hypertensive rats(SHR). Format: functional. The procedure, abridged:
as §3

For test [27], the species on record is Rattus norvegicus. In words: Potency (vasodilation) relative to labetolol. Format: functional.
A short description of test [28]: Ratio of Relative potency of beta1/alpha bock values; 26-39.
The target of test [29] is Beta-1 adrenergic receptor (Rattus norvegicus) (UniProt P18090). In words: Antagonistic activity was determined for 50% inhibition of tachycardia response in anesthetized, normotensive rat at a dose range of 0.1-1(iv). Type of test: functional, organism-based. The procedure, abridged:
as §2

`C[C@H](CCc1ccccc1)NC[C@@H](O)c1ccc(O)c(C(N)=O)c1.Cl` returned a BP in the test with Rattus norvegicus [1] of 158 mmHg. Moreover, the ID50 in test [2] stood at 5 mg/kg; in [7], 1.3 mg/kg. The Heart rate in the test with Rattus norvegicus [3] was -34 beats min-1; with Rattus norvegicus [4] it was -16 beats min-1; with Rattus norvegicus [6], -39 beats min-1; in the test on Rattus norvegicus [8], -9 beats min-1; with Rattus norvegicus [11], 359 beats min-1. The Decreace in BP in the test on Rattus norvegicus [5] is 12 mmHg. The “Change in BP” value in the test on Rattus norvegicus [9] is -4 mmHg; with Rattus norvegicus [12] it was -3 mmHg; in the test on Rattus norvegicus [13], -5 mmHg; in the test with Rattus norvegicus [14], -12 mmHg. Moreover, the Relative potency in [10] is on record as 5.1.
In the test with Rattus norvegicus [1], `C[C@@H](CCc1ccccc1)NC[C@@H](O)c1ccc(O)c(C(N)=O)c1.Cl` gave a BP of 159 mmHg. In addition, the Heart rate in the test with Rattus norvegicus [3] is recorded as -4 beats min-1; in the test on Rattus norvegicus [4], 1 beats min-1; with Rattus norvegicus [6], -7 beats min-1; with Rattus norvegicus [8], 8 beats min-1; in the test on Rattus norvegicus [11], 356 beats min-1. The “Decrease in blood pressure” value with Rattus norvegicus [15] turned out to be 0. Also, the ID50 in test [7] is 4.8 mg/kg. Moreover, the Relative potency in test [16] is 0. For the same compound, the “Change in BP” value with Rattus norvegicus [9] was found to be 11 mmHg; with Rattus norvegicus [12] it was 8 mmHg; with Rattus norvegicus [13], 10 mmHg; with Rattus norvegicus [14], 4 mmHg. In [17], the ID50 result is “inactive”.
`C[C@@H](CCc1ccccc1)NC[C@H](O)c1ccc(O)c(C(N)=O)c1.Cl` showed a BP with Rattus norvegicus [1] of 164 mmHg. Moreover, in test [2], the ID50 was 4.1 mg/kg. In addition, the Heart rate is -8 beats min-1 in the test on Rattus norvegicus [3]; 5 beats min-1 with Rattus norvegicus [4]; 6 beats min-1 in the test on Rattus norvegicus [6]; 7 beats min-1 in the test with Rattus norvegicus [8]; 362 beats min-1 in the test with Rattus norvegicus [11]. Moreover, the “Decrease in blood pressure” value with Rattus norvegicus [15] is listed as 0. Moreover, in test [18], the ID50 result is “inactive”. The Relative potency in [16] was below 0.06. In addition, the “Change in BP” value in the test on Rattus norvegicus [9] is reported as 6 mmHg; with Rattus norvegicus [12], 8 mmHg; in the test with Rattus norvegicus [13], -2 mmHg; in the test with Rattus norvegicus [14], -5 mmHg.
Regarding `C[C@H](CCc1ccccc1)NC[C@H](O)c1ccc(O)c(C(N)=O)c1.Cl` [DILEVALOL HYDROCHLORIDE], the BP in the test with Rattus norvegicus [1] worked out at 160 mmHg. Further, in the test with Rattus norvegicus [19], the “Decrease in blood pressure” value is above 30. Also, the “Change in BP” value in the test on Rattus norvegicus [20] was -27 mmHg; in the test with Rattus norvegicus [21] it was -26 mmHg; in the test with Rattus norvegicus [23], -29 mmHg; with Rattus norvegicus [26] it was -26 mmHg. Moreover, the Heart rate with Rattus norvegicus [3] is -55 beats min-1; in the test with Rattus norvegicus [4], -41 beats min-1; with Rattus norvegicus [6] it was -45 beats min-1; with Rattus norvegicus [8], -47 beats min-1; in the test with Rattus norvegicus [11] it was 378 beats min-1. In test [22], the Ratio was above 500. Also, the figures for the Relative potency (in test [16]; in the test listed under Rattus norvegicus [27]) were 3.5 and 7, respectively. Further, the ID50 in test [24] came out at 0.07 mg/kg; in test [25] it was 35 mg/kg.
Regarding `CC(CCc1ccccc1)NCC(O)c1ccc(O)c(C(N)=O)c1` (centres undefined) [LABETALOL], in test [28], the Ratio worked out at 26. In addition, in the test with Rattus norvegicus [1], the BP was determined as 160 mmHg. In the test on Rattus norvegicus [19], the “Decrease in blood pressure” value is above 30. For the same compound, the Heart rate in the test on Rattus norvegicus [3] is listed as -27 beats min-1; in the test on Rattus norvegicus [4] it was -18 beats min-1; in the test on Rattus norvegicus [6], -23 beats min-1; in the test on Rattus norvegicus [8] it was -13 beats min-1; in the test on Rattus norvegicus [11] it was 362 beats min-1. For the same compound, the ID50 came to 0.25 mg/kg in [29] and 7.1 mg/kg in test [7]. The Relative potency (in test [16]; in the test listed under Rattus norvegicus [27]) was 1 each time. The “Change in BP” value with Rattus norvegicus [9] is on record as -20 mmHg; in the test with Rattus norvegicus [12], -20 mmHg; in the test on Rattus norvegicus [13], -22 mmHg; in the test with Rattus norvegicus [14], -29 mmHg.

Values taken from ChEMBL document CHEMBL1121973, “Synthesis and comparison of some cardiovascular properties of the stereoisomers of labetalol” (1982).
